In ChEMBL document CHEMBL1811765, “Synthesis, biological evaluation, and molecular modeling of cinnamic acyl sulfonamide derivatives as novel antitubulin agents” (Bioorg Med Chem, 2011):
Converted amounts (≈) assume the structure as drawn.

Key:
B16-F10 [1] = assay: Antiproliferative activity against mouse B16F10 cells after 48 hrs by MTT based ELISA assay; format: functional, cell-based; settings: B16-F10, 48 h
How it was run: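 B16-F10 cells grown to log phase in RPMI 1640 with 10% FBS, seeded at 2 × 10⁴ cells/mL and incubated 24 h at 37 °C, 5% CO₂ before treatment. Read-out was absorbance at 570 nm after an overnight incubation at 37 °C. Three replicate wells per concentration, each assay run at least three times. IC50 reported.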

[2] = Inhibition of bovine brain tubulin polymerization after 20 mins by turbidimetric analysis; parameters: species or system Bos taurus
How it was run: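 Tubulin at 10 µM in glutamate buffer was preincubated with varying compound concentrations at 30 °C, then cooled to 0 °C. GTP was added, the mix moved to 0 °C cuvettes and warmed to 30 °C, and assembly was followed turbidimetrically.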

B16-F10 [3] = assay: Cell cycle arrest in mouse B16F10 cells assessed as accumulation at G0/G1 phase at 1 ug/ml after 24 hrs by flow cytometry analysis (reference value: 48.57%); format: functional
B16-F10 [4] = assay: Cell cycle arrest in mouse B16F10 cells assessed as accumulation at G2/M phase at 1 ug/ml after 24 hrs by flow cytometry analysis (reference value: 17.03%); format: functional
B16-F10 [5] = assay: Cell cycle arrest in mouse B16F10 cells assessed as accumulation at S phase at 1 ug/ml after 24 hrs by flow cytometry analysis (reference value: 9.40%); format: functional
B16-F10 [6] = assay: Cell cycle arrest in mouse B16F10 cells assessed as accumulation at G2/M phase at 5 ug/ml after 24 hrs by flow cytometry analysis (reference value: 17.03%); format: functional
B16-F10 [7] = assay: Cell cycle arrest in mouse B16F10 cells assessed as accumulation at G0/G1 phase at 5 ug/ml after 24 hrs by flow cytometry analysis (reference value: 48.57%); format: functional
B16-F10 [8] = assay: Cell cycle arrest in mouse B16F10 cells assessed as accumulation at S phase at 5 ug/ml after 24 hrs by flow cytometry analysis (reference value: 9.40%); format: functional

SMILES | IC50 (B16-F10 [1]) [µg/mL] | IC50 [2] [µg/mL] | other results
Cc1ccc(S(=O)(=O)NC(=O)/C=C/c2ccc([N+](=O)[O-])cc2)cc1 | 13.5 (≈ 39 µM) | 151 (≈ 436 µM) | 
O=C(/C=C/c1ccc(Br)cc1)NS(=O)(=O)c1ccc(Cl)cc1 | 5.2 (≈ 13 µM) | 55 (≈ 137 µM) | 
O=C(/C=C/c1ccc(Cl)cc1)NS(=O)(=O)c1ccc(Cl)cc1 | 2.5 (≈ 7.02 µM) | 9.3 (≈ 26.1 µM) | 
COc1ccc(/C=C\c2cc(OC)c(OC)c(OC)c2)cc1O [COMBRETASTATIN A4] |  | 0.7 (≈ 2.21 µM) | 
COc1ccc(/C=C/C(=O)NS(=O)(=O)c2ccc(Cl)cc2)cc1 | 5.3 (≈ 15.1 µM) | 52 (≈ 148 µM) | 
Cc1ccc(S(=O)(=O)NC(=O)/C=C/c2ccc(N(C)C)cc2)cc1 | 4.3 (≈ 12.5 µM) | 37 (≈ 107 µM) | 
CN(C)c1ccc(/C=C/C(=O)NS(=O)(=O)c2ccccc2)cc1 | 2.3 (≈ 6.96 µM) | 26 (≈ 78.7 µM) | 
CN(C)c1ccc(/C=C/C(=O)NS(=O)(=O)c2ccc(Cl)cc2)cc1 | 2.8 (≈ 7.67 µM) | 14 (≈ 38.4 µM) | 
COc1ccc(/C=C/C(=O)NS(=O)(=O)c2ccccc2)cc1 | 13.2 (≈ 41.6 µM) | 160 (≈ 504 µM) | 
O=C(/C=C/c1ccc([N+](=O)[O-])cc1)NS(=O)(=O)c1ccc(Br)cc1 | 13.9 (≈ 33.8 µM) | 163 (≈ 396 µM) | 
COc1ccc(/C=C/C(=O)NS(=O)(=O)c2ccc(Br)cc2)cc1 | 5.8 (≈ 14.6 µM) | 53 (≈ 134 µM) | 
COc1cc2c(c(OC)c1OC)-c1ccc(OC)c(=O)cc1[C@@H](NC(C)=O)CC2 [COLCHICINE] |  |  | Activity (B16-F10 [3]): 1.58%; Activity (B16-F10 [4]): 61.11%; Activity (B16-F10 [5]): 1.3%
O=C(/C=C/c1ccc(Cl)cc1)NS(=O)(=O)c1ccccc1 | 2.2 (≈ 6.84 µM) | 15.3 (≈ 47.5 µM) | 
O=C(/C=C/c1ccccc1)NS(=O)(=O)c1ccccc1 | 3.5 (≈ 12.2 µM) | 37 (≈ 129 µM) | 
COc1ccc(/C=C/C(=O)NS(=O)(=O)c2ccc(C)cc2)cc1 | 12.2 (≈ 36.8 µM) | 146 (≈ 441 µM) | 
O=C(/C=C/c1ccc(Br)cc1)NS(=O)(=O)c1ccccc1 | 3.9 (≈ 10.6 µM) | 74 (≈ 202 µM) | 
Cc1ccc(S(=O)(=O)NC(=O)/C=C/c2ccc(Br)cc2)cc1 | 12.1 (≈ 31.8 µM) | 137 (≈ 360 µM) | 
CN(C)c1ccc(/C=C/C(=O)NS(=O)(=O)c2ccc(Br)cc2)cc1 | 4.2 (≈ 10.3 µM) | 34 (≈ 83.1 µM) | 
Cc1ccc(S(=O)(=O)NC(=O)/C=C/c2ccc(Cl)cc2)cc1 | 4.6 (≈ 13.7 µM) | 30 (≈ 89.3 µM) | 
O=C(/C=C/c1ccc(Cl)cc1)NS(=O)(=O)c1ccc(Br)cc1 | 2.8 (≈ 6.99 µM) | 10.8 (≈ 27 µM) | 
O=C(/C=C/c1ccc(Br)cc1)NS(=O)(=O)c1ccc(Br)cc1 | 5.1 (≈ 11.5 µM) | 53 (≈ 119 µM) | 

Further lines, with some results ahead:

IC50 (B16-F10 [1]) [µg/mL] | IC50 [2] [µg/mL] | SMILES | other results
1.2 (≈ 3.12 µM) | 3.8 (≈ 9.89 µM) | O=C(/C=C/c1ccc(Br)cc1)NS(=O)(=O)c1ccc(F)cc1 | 
2.2 (≈ 6.84 µM) | 14.8 (≈ 46 µM) | O=C(/C=C/c1ccccc1)NS(=O)(=O)c1ccc(Cl)cc1 | 
2.8 (≈ 7.29 µM) | 14.7 (≈ 38.3 µM) | O=C(/C=C/c1ccc(F)cc1)NS(=O)(=O)c1ccc(Br)cc1 | 
12.6 (≈ 30.6 µM) | 134 (≈ 326 µM) | O=C(/C=C/c1ccccc1[N+](=O)[O-])NS(=O)(=O)c1ccc(Br)cc1 | 
3.9 (≈ 10.6 µM) | 63 (≈ 172 µM) | O=C(/C=C/c1ccccc1)NS(=O)(=O)c1ccc(Br)cc1 | 
2.1 (≈ 6.88 µM) | 4.5 (≈ 14.7 µM) | O=C(/C=C/c1ccccc1)NS(=O)(=O)c1ccc(F)cc1 | 
5.1 (≈ 15.2 µM) | 45 (≈ 134 µM) | COc1ccc(/C=C/C(=O)NS(=O)(=O)c2ccc(F)cc2)cc1 | 
0.8 (≈ 2.47 µM) | 2.4 (≈ 7.42 µM) | O=C(/C=C/c1ccc(F)cc1)NS(=O)(=O)c1ccc(F)cc1 | Activity (B16-F10 [3]): 26.7%; Activity (B16-F10 [4]): 30.21%; Activity (B16-F10 [5]): 9.08%; Activity (B16-F10 [6]): 49%; Activity (B16-F10 [7]): 5.65%; Activity (B16-F10 [8]): 4.22%
2 (≈ 5.89 µM) | 8.9 (≈ 26.2 µM) | O=C(/C=C/c1ccc(Cl)cc1)NS(=O)(=O)c1ccc(F)cc1 | 
4.8 (≈ 14.4 µM) | 50 (≈ 150 µM) | O=C(/C=C/c1ccc([N+](=O)[O-])cc1)NS(=O)(=O)c1ccccc1 | 
6.6 (≈ 18 µM) | 78 (≈ 213 µM) | O=C(/C=C/c1ccccc1[N+](=O)[O-])NS(=O)(=O)c1ccc(Cl)cc1 | 
2.2 (≈ 6.28 µM) | 6.3 (≈ 18 µM) | O=C(/C=C/c1ccc([N+](=O)[O-])cc1)NS(=O)(=O)c1ccc(F)cc1 | 
4.8 (≈ 15 µM) | 40 (≈ 125 µM) | Cc1ccc(S(=O)(=O)NC(=O)/C=C/c2ccc(F)cc2)cc1 | 
10.3 (≈ 29.7 µM) | 102 (≈ 294 µM) | Cc1ccc(S(=O)(=O)NC(=O)/C=C/c2ccccc2[N+](=O)[O-])cc1 | 
13.8 (≈ 45.8 µM) | 152 (≈ 504 µM) | Cc1ccc(S(=O)(=O)NC(=O)/C=C/c2ccccc2)cc1 | 
2.3 (≈ 6.6 µM) | 10 (≈ 28.7 µM) | CN(C)c1ccc(/C=C/C(=O)NS(=O)(=O)c2ccc(F)cc2)cc1 | 
6 (≈ 17.1 µM) | 69 (≈ 197 µM) | O=C(/C=C/c1ccccc1[N+](=O)[O-])NS(=O)(=O)c1ccc(F)cc1 | 
2.6 (≈ 7.65 µM) | 4.5 (≈ 13.2 µM) | O=C(/C=C/c1ccc(F)cc1)NS(=O)(=O)c1ccc(Cl)cc1 | 
6 (≈ 18.1 µM) | 74 (≈ 223 µM) | O=C(/C=C/c1ccccc1[N+](=O)[O-])NS(=O)(=O)c1ccccc1 | 
13.7 (≈ 37.4 µM) | 134 (≈ 365 µM) | O=C(/C=C/c1ccc([N+](=O)[O-])cc1)NS(=O)(=O)c1ccc(Cl)cc1 | 
2.1 (≈ 6.88 µM) | 4.5 (≈ 14.7 µM) | O=C(/C=C/c1ccc(F)cc1)NS(=O)(=O)c1ccccc1 | 
